According to ChEMBL document CHEMBL4715754, “Slowing down fat digestion and absorption by an oxadiazolone inhibitor targeting selectively gastric lipolysis” (2016):

Assays:
[1] = target: T1, Gastric triacylglycerol lipase (Canis lupus familiaris) (UniProt P80035); experiment: Inhibition of recombinant dog gastric lipase at 20:1 molar excess compound concentration preincubated for 30 mins at 25 degreeC relative to control
T1 sequence (whole entry): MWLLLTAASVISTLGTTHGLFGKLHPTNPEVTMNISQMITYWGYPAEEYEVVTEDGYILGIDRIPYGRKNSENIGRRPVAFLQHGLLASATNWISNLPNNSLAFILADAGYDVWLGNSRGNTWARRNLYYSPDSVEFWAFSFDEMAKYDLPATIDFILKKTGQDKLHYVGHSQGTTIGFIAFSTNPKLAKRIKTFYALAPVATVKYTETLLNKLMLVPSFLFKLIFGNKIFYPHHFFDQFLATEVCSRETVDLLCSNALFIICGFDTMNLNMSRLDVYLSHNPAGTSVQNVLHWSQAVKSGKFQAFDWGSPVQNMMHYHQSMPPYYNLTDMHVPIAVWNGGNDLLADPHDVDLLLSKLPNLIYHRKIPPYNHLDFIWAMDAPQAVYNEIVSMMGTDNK

[2] = target: T1, Gastric triacylglycerol lipase (Canis lupus familiaris); experiment: Inhibition of recombinant dog gastric lipase preincubated for 30 mins at 25 degreeC
[3] = target: T2, Pancreatic lipase-related protein 2 (Cavia porcellus) (UniProt P81139); experiment: Inhibition of recombinant guinea pig PL-RP2 expressed in Aspergillus oryzae at 4:1 molar excess compound concentration preincubated for 30 mins at 25 degreeC relative to control
T2 sequence (whole entry): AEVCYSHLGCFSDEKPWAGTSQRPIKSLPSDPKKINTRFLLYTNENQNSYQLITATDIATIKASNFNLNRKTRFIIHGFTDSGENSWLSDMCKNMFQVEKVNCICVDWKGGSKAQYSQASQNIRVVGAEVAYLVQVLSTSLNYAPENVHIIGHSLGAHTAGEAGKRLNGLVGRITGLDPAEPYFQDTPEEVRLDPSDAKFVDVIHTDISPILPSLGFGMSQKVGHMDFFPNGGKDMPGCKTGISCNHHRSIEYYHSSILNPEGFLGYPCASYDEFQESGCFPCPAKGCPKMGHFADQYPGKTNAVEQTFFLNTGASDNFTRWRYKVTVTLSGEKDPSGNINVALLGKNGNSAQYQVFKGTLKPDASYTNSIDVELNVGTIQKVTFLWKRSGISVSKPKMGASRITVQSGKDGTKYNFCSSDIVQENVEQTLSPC

[4] = target: T2, Pancreatic lipase-related protein 2 (Cavia porcellus); experiment: Inhibition of recombinant guinea pig PL-RP2 expressed in Aspergillus oryzae preincubated for 30 mins at 25 degreeC
Homo sapiens = organism: Homo sapiens; experiment: Inhibition of human pancreatic carboxylesterase at 20:1 molar excess compound concentration preincubated for 30 mins at 25 degreeC relative to control
Summary of the method: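 hCEH (1 mg/mL in 10 mM MES pH 6.5, 150 mM NaCl) pre-incubated 30 min at 25 °C with inhibitor from DMSO stock at various molar excesses, no substrate. Residual activity by pH-stat on tributyrin emulsion at 37 °C in 1 mM Tris-HCl pH 8.0, 100 mM NaCl, 5 mM CaCl2, 1 mM NaTDC. Relative to DMSO-only control; at least triplicate.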

[5] = target: T1, Gastric triacylglycerol lipase (Canis lupus familiaris); experiment: Inhibition of recombinant dog gastric lipase preincubated for 1 hr at 25 degreeC relative to orlistat
[6] = target: T1, Gastric triacylglycerol lipase (Canis lupus familiaris); experiment: Inhibition of recombinant dog gastric lipase assessed as residual activity at 4.1 mg/ml under gastric phase at pH 5.5 using solid test meal measured up to 30 mins relative to control; settings: time min <=30
Summary of the method: (§1)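 Gastric phase: 15 mL liquid or solid test meal (506 mg TAG) premixed with 734 µL of 4.1 mg/mL DMSO stock (2.94 mg, 7.262 µmol), then DGL to 17 µg/mL final, pH 5.5, 37 °C, stirred. Samples at 1, 15, 29 min; residual DGL activity by pH-stat; lipolysis level from TLC-FID of lipid extracts. DMSO-only controls; n = 3.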

[7] = target: T1, Gastric triacylglycerol lipase (Canis lupus familiaris); experiment: Inhibition of recombinant dog gastric lipase assessed as lipolysis level at 4.1 mg/ml under gastric phase at pH 5.5 using liquid test meal measured up to 30 mins (reference value: 22.3 +/- 1.4 %); set-up: scale not given: the % may be the effect or the level left; settings: time min <=30; summary of the method: as §1
[8] = target: T3, Pancreatic triacylglycerol lipase (Sus scrofa) (UniProt P00591); experiment: Inhibition of porcine pancreatic lipase assessed as lipolysis level at 4.1 mg/ml under duodenal phase at pH 6.5 using liquid test meal measured at 45 mins (reference value: 58 +/- 3.1 %); set-up: scale not given: the % may be the effect or the level left
T3 sequence (whole entry): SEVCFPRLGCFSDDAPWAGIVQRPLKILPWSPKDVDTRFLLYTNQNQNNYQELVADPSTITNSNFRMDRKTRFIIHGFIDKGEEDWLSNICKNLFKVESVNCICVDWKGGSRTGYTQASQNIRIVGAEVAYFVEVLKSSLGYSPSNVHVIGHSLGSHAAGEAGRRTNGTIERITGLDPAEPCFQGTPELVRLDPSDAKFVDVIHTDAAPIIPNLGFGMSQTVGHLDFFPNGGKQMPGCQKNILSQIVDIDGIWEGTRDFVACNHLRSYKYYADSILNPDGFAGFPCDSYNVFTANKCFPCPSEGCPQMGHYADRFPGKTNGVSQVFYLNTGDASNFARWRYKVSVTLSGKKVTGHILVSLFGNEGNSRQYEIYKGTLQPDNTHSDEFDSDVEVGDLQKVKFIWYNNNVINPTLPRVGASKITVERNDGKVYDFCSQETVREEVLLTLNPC

[9] = target: T3, Pancreatic triacylglycerol lipase (Sus scrofa); experiment: Inhibition of porcine pancreatic lipase assessed as lipolysis level at 4.1 mg/ml under duodenal phase at pH 6.5 using solid test meal measured at 45 mins (reference value: 24.7 +/- 0.87 %); set-up: scale not given: the % may be the effect or the level left
[10] = target: T3, Pancreatic triacylglycerol lipase (Sus scrofa); experiment: Inhibition of porcine pancreatic lipase assessed as lipolysis level at 4.1 mg/ml under duodenal phase at pH 6.5 using solid test meal measured at 90 mins (reference value: 45.4 +/- 1.4 %); set-up: scale not given: the % may be the effect or the level left
[11] = target: T1, Gastric triacylglycerol lipase (Canis lupus familiaris); experiment: Inhibition of recombinant dog gastric lipase assessed as lipolysis level at 4.9 mg/ml under gastric phase at pH 5.5 using solid test meal measured up to 30 mins (reference value: 13 +/- 1.2 %); set-up: scale not given: the % may be the effect or the level left; settings: time min <=30
Summary of the method: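 In vitro two-phase digestion at 37 °C, 1,000 rpm: 15 mL liquid or solid test meal (506 mg TAG) was premixed with 7.262 µmol inhibitor in DMSO (DMSO-only control). Gastric phase: DGL 17 µg/mL final, pH 5.5. Duodenal phase from 30 min: pancreatic extract plus bovine bile added (PPL 250 µg/mL, bile salts 4.0 mM), pH 6.25. Lipids in samples were quantified by TLC-FID; LL% is (MAG+FFA) relative to 3×initial TAG; n = 3.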

[12] = target: T3, Pancreatic triacylglycerol lipase (Sus scrofa); settings: dose 4.9 mg/ml, time 30-90 min

SMILES | inhibition [1] [%] | XI50 [2] [molar excess] | inhibition [3] [%] | XI50 [4] [molar excess] | inhibition (Homo sapiens) [%] | fold change (FC) [5] | Activity [6] [%] | Activity [7] [%] | Activity [8] [%] | Activity [9] [%] | Activity [10] [%] | Activity [11] [%] | inhibition [12] [%]
O=c1oc(OCCOCc2ccccc2)nn1-c1cccc(Oc2ccccc2)c1 | 91.5 | 0.5 | 60.6 | 0.64 | 71.5 | 11.2 | 2.8 | 4.5 | 48.1 | 20.6 | 33.7 |  | 
CCCCCCCCCCC[C@@H](C[C@@H]1OC(=O)[C@H]1CCCCCC)OC(=O)[C@@H](CC(C)C)NC=O |  |  |  |  |  |  |  |  |  |  |  | 2.1 | 85.2
